Target: T1, Neutrophil elastase (Homo sapiens, UniProt P08246)
T1 sequence (P08246 whole entry): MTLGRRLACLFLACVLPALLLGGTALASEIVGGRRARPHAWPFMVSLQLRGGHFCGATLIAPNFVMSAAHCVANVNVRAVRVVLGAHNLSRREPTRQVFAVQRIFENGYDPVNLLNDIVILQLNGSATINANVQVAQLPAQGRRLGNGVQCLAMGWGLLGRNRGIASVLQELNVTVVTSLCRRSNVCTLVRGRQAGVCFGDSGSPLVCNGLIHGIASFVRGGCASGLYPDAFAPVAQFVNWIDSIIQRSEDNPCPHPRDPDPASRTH
Assay: Inhibition of human leukocyte elastase
Outline: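 Enzyme preincubated 4 min with inhibitor (DMSO stock, 1 mg/mL, diluted in DMSO when needed) in 0.1 M Tris-NaCl buffer pH 7.5 with NaN3. Aliquot then added to N-(methoxysuccinyl)-Ala-Ala-Pro-Val 4-nitroanilide substrate in buffer. Residual hydrolysis rate read at 410 nm for 2 min at 1 s intervals; IC50 taken from varied inhibitor volumes.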

SMILES	IC50 [µM]
CC(=O)OCC1=C(C(=O)OC(c2ccccc2)c2ccccc2)N2C(=O)[C@@H](N)C2SC1 (stereo partly drawn)	> 10
CC(=O)OCC1=C(C(=O)OC(c2ccccc2)c2ccccc2)N2C(=O)/C(=C/c3ccccn3)C2SC1 (stereo not drawn)	> 10
C=C=C1C(=O)N2C(C(=O)OC(c3ccccc3)c3ccccc3)=C(COC(C)=O)CSC12 (stereo not drawn)	9
CC(=O)OCC1=C(C(=O)OC(c2ccccc2)c2ccccc2)N2C(=O)/C(=C/C(=O)OC(C)(C)C)C2SC1 (stereo not drawn)	> 10
CC(=O)OCC1=C(C(=O)OC(c2ccccc2)c2ccccc2)N2C(=O)/C(=C/c3ccccn3)C2S(=O)(=O)C1 (stereo not drawn)	> 10
CC(=O)/C=C1/C(=O)N2C(C(=O)OC(c3ccccc3)c3ccccc3)=C(COC(C)=O)CS(=O)(=O)C12 (stereo not drawn)	> 10
CC(=O)OCC1=C(C(=O)OC(c2ccccc2)c2ccccc2)N2C(=O)/C(=C/C(=O)OC(C)(C)C)C2S(=O)(=O)C1 (stereo not drawn)	7.1
CC(=O)OCC1=C(C(=O)OC(c2ccccc2)c2ccccc2)N2C(=O)C(=C=CC(C)(C)C)C2SC1 (stereo not drawn)	> 10
CC(=O)OCC1=C(C(=O)OC(c2ccccc2)c2ccccc2)N2C(=O)[C@H](Cl)C2SC1 (stereo partly drawn)	6
CC(=O)OCC1=C(C(=O)OC(c2ccccc2)c2ccccc2)N2C(=O)C(Br)(Br)C2SC1 (stereo not drawn)	1.39
CC(=O)OCC1=C(C(=O)OC(c2ccccc2)c2ccccc2)N2C(=O)CC2SC1 (stereo not drawn)	> 10
CON(C)C(=O)/C=C1/C(=O)N2C(C(=O)OC(c3ccccc3)c3ccccc3)=C(COC(C)=O)CS(=O)(=O)C12 (stereo not drawn)	> 10
CC(=O)OCC1=C(C(=O)OC(c2ccccc2)c2ccccc2)N2C(=O)/C(=C/CO)C2SC1 (stereo not drawn)	> 10
CC(=O)OCC1=C(C(=O)OC(c2ccccc2)c2ccccc2)N2C(=O)/C(=C/C=O)C2SC1 (stereo not drawn)	13.9
CC(=O)OCC1=C(C(=O)OC(c2ccccc2)c2ccccc2)N2C(=O)[C@H](I)C2SC1 (stereo partly drawn)	1.18
CC(=O)OCC1=C(C(=O)OC(c2ccccc2)c2ccccc2)N2C(=O)/C(=C/c3ccccc3)C2SC1 (stereo not drawn)	> 10
COC(=O)/C=C1/C(=O)N2C(C(=O)OC(c3ccccc3)c3ccccc3)=C(COC(C)=O)CS(=O)(=O)C12 (stereo not drawn)	8.9
CC(=O)OCC1=C(C(=O)OC(c2ccccc2)c2ccccc2)N2C(=O)C(=O)C2SC1 (stereo not drawn)	> 10
CC(=O)OCC1=C(C(=O)OC(c2ccccc2)c2ccccc2)N2C(=O)/C(=C/C#N)C2SC1 (stereo not drawn)	> 10
CC(=O)OCC1=C(C(=O)OC(c2ccccc2)c2ccccc2)N2C(=O)/C(=C\c3ccccc3)C2SC1 (stereo not drawn)	> 10
CC(=O)OCC1=C(C(=O)OC(c2ccccc2)c2ccccc2)N2C(=O)C(=C=CC(C)(C)C)C2S(=O)(=O)C1 (stereo not drawn)	10.5
CC(=O)OCC1=C(C(=O)OC(c2ccccc2)c2ccccc2)N2C(=O)/C(=C/c3ccccc3)C2S(=O)(=O)C1 (stereo not drawn)	8.9
[2H]C(=C=C1C(=O)N2C(C(=O)OC(c3ccccc3)c3ccccc3)=C(COC(C)=O)CS(=O)(=O)C12)C(C)(C)C (stereo not drawn)	13.5

Second part, the compound after the results:

IC50 [µM]	SMILES
2.6	COC(=O)/C=C1/C(=O)N2C(C(=O)OC(c3ccccc3)c3ccccc3)=C(COC(C)=O)CSC12 (stereo not drawn)
3.36	CC(=O)OCC1=C(C(=O)OC(c2ccccc2)c2ccccc2)N2C(=O)/C(=C\Br)C2S(=O)(=O)C1 (stereo not drawn)
5.35	CO[C@H]1C(=O)N2C(C(=O)OC(c3ccccc3)c3ccccc3)=C(COC(C)=O)CSC12 (stereo partly drawn)
2.56	CC(=O)OCC1=C(C(=O)OC(c2ccccc2)c2ccccc2)N2C(=O)C(=C(Cl)Cl)C2S(=O)(=O)C1 (stereo not drawn)
0.21	COC(=O)/C(Br)=C1/C(=O)N2C(C(=O)OC(c3ccccc3)c3ccccc3)=C(COC(C)=O)CSC12 (stereo not drawn)
0.49	CC(=O)OCC1=C(C(=O)OC(c2ccccc2)c2ccccc2)N2C(=O)/C(=C/C#N)C2S(=O)(=O)C1 (stereo not drawn)
6	CC(=O)OCC1=C(C(=O)OC(c2ccccc2)c2ccccc2)N2C(=O)/C(=C\c3ccccc3)C2S(=O)(=O)C1 (stereo not drawn)
4.27	CC(=O)/C=C1/C(=O)N2C(C(=O)OC(c3ccccc3)c3ccccc3)=C(COC(C)=O)CSC12 (stereo not drawn)
6.41	CC(=O)OCC1=C(C(=O)OC(c2ccccc2)c2ccccc2)N2C(=O)C(=C(Cl)Cl)C2SC1 (stereo not drawn)
0.39	CC(=O)OCC1=C(C(=O)OC(c2ccccc2)c2ccccc2)N2C(=O)/C(=C\Br)C2SC1 (stereo not drawn)
0.26	CC(=O)OCC1=C(C(=O)OC(c2ccccc2)c2ccccc2)N2C(=O)C(=C(Br)Br)C2SC1 (stereo not drawn)
6.1	C=C=C1C(=O)N2C(C(=O)OC(c3ccccc3)c3ccccc3)=C(COC(C)=O)CS(=O)(=O)C12 (stereo not drawn)
5.4	CC(=O)OCC1=C(C(=O)OC(c2ccccc2)c2ccccc2)N2C(=O)C(=C=CBr)C2SC1 (stereo not drawn)
2.07	CC(=O)OCC1=C(C(=O)OC(c2ccccc2)c2ccccc2)N2C(=O)C(=C(Br)Br)C2S(=O)(=O)C1 (stereo not drawn)
0.28	CO[C@H]1C(=O)N2C(C(=O)OC(c3ccccc3)c3ccccc3)=C(COC(C)=O)CS(=O)(=O)C12 (stereo partly drawn)
